# In ChEMBL document CHEMBL5108057, “Development of MAO-A and 5-HT2AR Dual Inhibitors with Improved Antidepressant Activity” (J Med Chem, 2022):
# Calls of active or inactive are those of the source. The rule behind the calls is not given here.
# What was measured:
# [1] = Toxicity in mouse assessed as toxic effect on lung at 10 to 20 mg/kg by H and E staining based assay; assay type: organism-based; conditions: in vivo, dose 10-20 mg/kg
# How it was run: (§1)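 Mice given compound at 10 or 20 mg/kg, with fluoxetine 20 mg/kg as comparator. Paraffin tissue sections of 4 μm were cut. Staining: hematoxylin 5 min, 75% HCl-ethanol differentiation 30 s, eosin 2 min. Organs (liver, kidney, lung, heart, spleen) examined at ×400; hippocampus (CA1, CA3, DG) at ×200.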
# Mus musculus [2] = experiment: Antidepressant activity in reserpine-induced ICR mouse model assessed as reduction in immobility time at 10 to 20 mg/kg pretreated with reserpine for 3 days followed by compound addition on day 4 to 10 by forced swimming test; assay type: functional, organism-based; conditions: dose 10-20 mg/kg, time 6.0 day
# How it was run: (§2)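 Body weight was recorded daily. OFT: 5 min session scoring distance, speed, rearing and dejection. FST and TST: 6 min, with immobility scored over the last 4 min. Mean ± SD, n = 6; one-way ANOVA and t-test.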
# [3] = Toxicity in mouse assessed as toxic effect on liver at 10 to 20 mg/kg by H and E staining based assay; assay type: organism-based; conditions: in vivo, dose 10-20 mg/kg; how it was run: as §1
# Mus musculus [4] = experiment: Antidepressant activity in chronic unpredictable mild stress ICR mouse model assessed as increase in total distance traveled at 10 to 20 mg/kg administered for 2 weeks by open field test; assay type: functional, organism-based; conditions: dose 10-20 mg/kg
# How it was run: (§3)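 ICR mice received CUMS for 4 weeks: 11 stressors given randomly twice daily, 42 days in total. OFT: 5 min session scoring distance, speed, rearing and dejection. FST/TST: 6 min, with immobility scored over the last 4 min. Sucrose preference test was also run. Mean ± SD, n = 6.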
# Mus musculus [5] = experiment: Antidepressant activity in reserpine-induced mouse hippocampal tissue model assessed as increase in 5-HT level at 10 to 20 mg/kg pretreated with reserpine for 3 days followed by compound addition on day 4 to 10 by HPLC analysis; assay type: functional; conditions: dose 10-20 mg/kg; time 6 day
# [6] = Inhibition of 5-HT2AR mRNA expression in zebra fish AB assessed as fold decrease in 2 delta delta CT level at 1 uM by RT-qPCR method relative to control; assay type: functional, Danio rerio
# How it was run: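 Total RNA from zebrafish was extracted with Trizol and reverse-transcribed with MMLV. SYBR Green qPCR: 95 °C 2 min; 40 cycles of 95, 60 and 72 °C, 30 s each; then 72 °C for 5 min. 5-HT2AR was normalized to GAPDH by the 2^−ΔΔCT method; mean ± SD, n = 3.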
# [7] = Toxicity in mouse assessed as toxic effect on kidney at 10 to 20 mg/kg by H and E staining based assay; assay type: organism-based; conditions: in vivo, dose 10-20 mg/kg; how it was run: as §1
# [8] = Toxicity in mouse assessed as toxic effect on spleen at 10 to 20 mg/kg by H and E staining based assay; assay type: organism-based; conditions: in vivo, dose 10-20 mg/kg; how it was run: as §1
# Mus musculus [9] = experiment: Antidepressant activity in reserpine-induced mouse assessed as downregulation of 5-HT2AR expression at 10 to 20 mg/kg pretreated with reserpine for 3 days followed by compound addition on day 4 to 10 by Western blot analysis; assay type: functional, organism-based; conditions: dose 10-20 mg/kg, time 6.0 day
# How it was run: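 Whole-brain protein was quantified by BCA and diluted to 3 mg/mL, then run on 4−20% SDS-PAGE and blotted. Primary antibody at 4 °C overnight, secondary 1 h at room temperature. 5-HT1AR and 5-HT2AR levels are relative; mean ± SD, n = 3.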
# [10] = target: T1, Amine oxidase [flavin-containing] B (Homo sapiens, UniProt P27338); experiment: Inhibition of MAO-B (unknown origin) using p-tyramine as substrate preincubated for 15 mins followed by substrate addition and measured after 15 mins by Amplex red fluorescence based microplate reader assay
# T1 sequence (P27338 whole entry): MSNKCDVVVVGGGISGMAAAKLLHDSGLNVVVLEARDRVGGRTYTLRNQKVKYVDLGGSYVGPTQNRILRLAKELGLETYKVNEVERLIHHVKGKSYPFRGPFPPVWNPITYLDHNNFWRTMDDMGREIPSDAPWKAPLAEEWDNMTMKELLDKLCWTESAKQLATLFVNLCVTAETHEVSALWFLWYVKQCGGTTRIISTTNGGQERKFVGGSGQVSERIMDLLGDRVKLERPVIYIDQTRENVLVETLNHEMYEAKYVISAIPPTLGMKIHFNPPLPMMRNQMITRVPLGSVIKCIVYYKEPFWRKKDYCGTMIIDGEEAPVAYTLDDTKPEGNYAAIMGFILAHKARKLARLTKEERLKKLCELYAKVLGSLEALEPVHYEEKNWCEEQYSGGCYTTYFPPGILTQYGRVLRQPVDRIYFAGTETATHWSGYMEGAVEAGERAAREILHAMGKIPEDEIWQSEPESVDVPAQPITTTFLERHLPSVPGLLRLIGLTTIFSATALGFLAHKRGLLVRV
# Mus musculus [11] = experiment: Antidepressant activity in reserpine-induced ICR mouse model assessed as decrease in number of dejection at 10 to 20 mg/kg pretreated with reserpine for 3 days followed by compound addition on day 4 to 10 by open field test; assay type: functional, organism-based; conditions: dose 10-20 mg/kg, time 6.0 day; how it was run: as §2
# [12] = Cmax in Sprague-Dawley rat at 10 mg/kg, IG measured upto 1440 mins by LC-MS/MS analysis; assay type: ADME, organism-based; parameters: time < 1440 min, dose 10 mg/kg, route ig; conditions: in vivo, po
# Homo sapiens = organism: Homo sapiens; experiment: Selectivity index, ratio of IC50 for inhibition of MAO-B (unknown origin) to IC50 for inhibition of MAO-A (unknown origin)
# How it was run: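 Amplex Red coupled assay. Test sample was preincubated with MAO-A or MAO-B at 37 °C for 15 min. p-Tyramine substrate working solution was added, with HRP converting the H2O2 formed to resorufin, for a further 15 min at 37 °C. Fluorescence read at Ex 545/Em 590 nm. […] SI = MAO-B IC50 / MAO-A IC50.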
# Danio rerio [13] = organism: Danio rerio; experiment: Antidepressant activity in reserpine-induced zebrafish AB depression model assessed as fast travel at 0.1 to 1 uM pretreated for 40 mins with reserpine followed by compound addition and measured for 7 days by open field test; assay type: functional, organism-based; conditions: dose 0.1-1 µM, time 7.0 day
# How it was run: (§4)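 Zebrafish were exposed to 10 mg/L reserpine for 40 min. Compound (0.1, 0.5, 1 μM) or fluoxetine (1 μM) was given 24 h later for 7 days. Fish kept at 28.5 °C on a 14 h light/10 h dark cycle. Open-field and novel tank tests were video-tracked for distance, velocity, immobility and time in the top. Mean ± SD, n = 6.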
# Danio rerio [14] = organism: Danio rerio; experiment: Antidepressant activity in reserpine-induced zebrafish AB depression model assessed as improved locomotion at 0.1 to 1 uM pretreated for 40 mins with reserpine followed by compound addition and measured for 7 days by novel tank test; assay type: functional, organism-based; conditions: dose 0.1-1 µM, time 7.0 day; how it was run: as §4
# Danio rerio [15] = organism: Danio rerio; experiment: Antidepressant activity in reserpine-induced zebrafish AB depression model assessed as increase in distance traveled at 0.1 to 1 uM pretreated for 40 mins with reserpine followed by compound addition and measured for 7 days by open field test; assay type: functional, organism-based; conditions: dose 0.1-1 µM, time 7.0 day; how it was run: as §4
# PC-12 = experiment: Neurocytoprotective activity against CORT-induced damage in rat PC-12 cells at 0.5 to 4 uM measured after 24 hrs by MTT assay; assay type: functional, cell-based; conditions: dose 0.5-4 µM
# How it was run: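 PC12 cells seeded at 5 × 10^4 cells/mL for 24 h. Medium was then replaced with compound (0.5–4.0 μM) plus 500 μM CORT (DMSO <1%) for 24 h. Viability was measured by MTT relative to the CORT model group.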
# Mus musculus [16] = experiment: Antidepressant activity in chronic unpredictable mild stress ICR mouse model assessed as decrease in immobility time at 10 to 20 mg/kg measured after 2 weeks by tail suspension test; assay type: functional, organism-based; conditions: dose 10-20 mg/kg; how it was run: as §3
structure (smiles),measurement,setting,value
O=C1c2ccccc2-c2nccc3cc(OCCCCCN4CCN(c5ccccc5F)CC4)cc1c23,Activity,[1],Non-Toxic
same,Activity,Mus musculus [2],Active
same,Activity,[3],Non-Toxic
same,Activity,Mus musculus [4],Active
same,Activity,Mus musculus [5],579.92 ng/mL
same,fold change (FC),[6],0.014
same,Activity,[7],Non-Toxic
same,Activity,[8],Non-Toxic
same,Activity,Mus musculus [9],Active
same,IC50,[10],1050 nM
same,Activity,Mus musculus [11],Active
same,Cmax,[12],99.7 ng/mL
same,Ratio IC50,Homo sapiens,262
same,Activity,Danio rerio [13],Active
same,Activity,Danio rerio [14],Active
same,Activity,Danio rerio [15],Active
same,Activity,PC-12,Active
same,Activity,Mus musculus [16],Active
